Results as given in ChEMBL document CHEMBL2034934, “Isodesacetyluvaricin, an Annonaceous acetogenin, specifically inhibits gene expression of cyclooxygenase-2” (J Nat Prod, 2012).
The source made the active and inactive calls. The rule behind the calls is not given here.

Tests used:
A-431 [1] = assay: Cytotoxicity against EGF-stimulated human A431 cells at 1 to 5 uM after 24 hrs by WST1 assay; type: cell-based; settings: a-431, 24 h
Method in brief: (§1)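 A431 cells serum-starved 24 h, pretreated 30 min at 1 or 5 μM, then EGF 25 ng/mL for 24 h or 48 h. WST-1 reagent 5–10 min at 37 °C; absorbance 450 nm, reference 600 nm.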

A-431 [2] = assay: Antiinflammatory activity in human A431 cells assessed as inhibition of EGF-stimulated COX1 mRNA level pretreated for 30 mins before EGF challenge measured after 3 hrs by RT-PCR analysis; type: functional, cell-based
Method in brief: (§2)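 A431 cells serum-starved 24 h, pretreated 30 min at 0.1, 1 or 5 μM, then EGF 25 ng/mL for 3 h. Total RNA by Trizol, reverse-transcribed; COX-1 and COX-2 amplified by PCR (35 cycles: 94 °C 30 s, 58 °C 30 s, 72 °C 1 min). Products run on 2% agarose, ethidium bromide stained.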

A-431 [3] = assay: Antiinflammatory activity in human A431 cells assessed as reduction of EGF-stimulated COX2 promoter activity at 0.1 to 5 uM after 24 hrs by luciferase reporter gene assay; type: functional, cell-based
Method in brief: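 A431 cells transiently transfected (Lipofectamine 2000) with 0.5 μg COX-2 promoter luciferase plasmid pXC 918 for 24 h. Then treated with compound and stimulated with EGF. Dual-luciferase read-out normalised to lysate protein; means ± SEM, Student's t-test.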

A-431 [4] = assay: Antiinflammatory activity in human A431 cells assessed as decrease in thapsigargin-induced calcium influx at 1 uM pretreated for 30 mins before thapsigargin challenge measured by fluorescence analysis; type: functional, cell-based
Method in brief: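 A431 cells on glass coverslips (24 or 48 h), loaded with 1 μM Fluo-4 at 37 °C for 20 min in the dark. Store-operated influx evoked by 2 μM thapsigargin; Fluo-4 read by time-lapse videomicroscopy; 15–20 cells pooled.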

A-431 [5] = assay: Inhibition of CREB promoter activity in EGF-stimulated human A431 cells at 1 to 5 uM pretreated for 30 mins before EGF challenge measured after 3 hrs by luciferase reporter gene analysis; type: cell-based
Method in brief: (§3)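 A431 cells transiently transfected with 0.5 μg CRE-promoter plasmid pXC 80 (CREB) or NFAT-promoter luciferase plasmid. After 24 h, pretreated 30 min at 1 or 5 μM, then EGF 25 ng/mL for 3 h. Luciferase normalised to lysate protein.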

RAW264.7 = assay: Antiinflammatory activity in mouse RAW264.7 cells assessed as inhibition of LPS-stimulated COX2 expression pretreated for 30 mins before LPS challenge measured after 3 hrs by RT-PCR analysis; type: functional, cell-based
Method in brief: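 Raw 264.7 mouse macrophages serum-starved 24 h, pretreated 30 min at 0.1, 1 or 5 μM, then LPS 10 μg/mL for 3 h. Total RNA by Trizol; COX-2 mRNA by RT-PCR (35 cycles), read on agarose gel with ethidium bromide.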

A-431 [6] = assay: Cytotoxicity against EGF-stimulated human A431 cells at 1 to 5 uM after 48 hrs by WST1 assay; type: cell-based; settings: a-431, 48 h; method in brief: as §1
A-431 [7] = assay: Antiinflammatory activity in human A431 cells assessed as reduction of EGF-stimulated COX2 protein expression pretreated with compound before EGF challenge measured by Western blotting analysis; type: functional, cell-based
Method in brief: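 A431 cells serum-starved, pretreated with compound, then EGF-stimulated. 40 μg lysate (RIPA) run on 12.5% SDS-PAGE, blotted to nitrocellulose. Probed 16 h at 4 °C with mouse anti-COX-2 (1:2000) and β-actin (1:20 000), anti-mouse IgG secondary, ECL detection.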

A-431 [8] = assay: Antiinflammatory activity in human A431 cells assessed as inhibition of EGF-stimulated COX2 mRNA level pretreated for 30 mins before EGF challenge measured after 3 hrs by RT-PCR analysis; type: functional, cell-based; method in brief: as §2
A-431 [9] = assay: Inhibition of NFAT promoter activity in EGF-stimulated human A431 cells at 1 to 5 uM pretreated for 30 mins before EGF challenge measured after 3 hrs by luciferase reporter gene analysis; type: cell-based; method in brief: as §3

CCCCCCCCCC[C@@H](O)[C@H]1CC[C@H]([C@H]2CC[C@H]([C@H](O)CCCCCCCCCCCCC3=C[C@H](C)OC3=O)O2)O1 [ISODESAACETYLUVARICIN]
Activity (A-431 [1]): Non-toxic
inhibition (A-431 [2]): inactive
Activity (A-431 [3]): Active
Activity (A-431 [4]): inactive
inhibition (A-431 [5]): Active
inhibition (RAW264.7): Active
Activity (A-431 [6]): Non-toxic
Activity (A-431 [7]): Dose-dependent effect
inhibition (A-431 [8]): Dose-dependent effect
inhibition (A-431 [9]): Active
